Results gathered from unrelated publications.
Compare with care: the assays were run in different laboratories.
Target: Phosphatidylinositol 5-phosphate 4-kinase type-2 gamma (PIP4K2C, Homo sapiens, UniProt Q8TBX8)
Sequence (Q8TBX8 1-421, as in one of the studies): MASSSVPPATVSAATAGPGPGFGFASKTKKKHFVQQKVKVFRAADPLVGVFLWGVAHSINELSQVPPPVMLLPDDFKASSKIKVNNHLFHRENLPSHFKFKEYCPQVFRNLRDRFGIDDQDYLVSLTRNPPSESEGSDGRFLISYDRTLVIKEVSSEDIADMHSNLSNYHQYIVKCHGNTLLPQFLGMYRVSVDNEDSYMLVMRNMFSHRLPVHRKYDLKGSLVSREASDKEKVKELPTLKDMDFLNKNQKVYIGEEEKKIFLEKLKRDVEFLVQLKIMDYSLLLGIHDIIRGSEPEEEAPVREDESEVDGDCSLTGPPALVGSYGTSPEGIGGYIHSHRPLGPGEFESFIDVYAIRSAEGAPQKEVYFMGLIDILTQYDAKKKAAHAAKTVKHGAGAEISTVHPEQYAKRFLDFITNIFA

| SMILES | assay | conditions | remaining binding |
| --- | --- | --- | --- |
| O=C(NCC1CCOCC1)c1n[nH]cc1NC(=O)c1c(F)cccc1F | binding, competition with immobilised ligand | 1 µM | 91% |
| c1cncc(-c2cccc(Nc3nccc(NC4CCCCC4)n3)c2)c1 | binding, competition with immobilised ligand | 10 µM | 21% |
| Cc1cnc(Nc2ccc(C(=O)N3CCC(N4CCCC4)CC3)cc2)nc1-c1cc2ccccc2s1 | binding, competition with immobilised ligand | 1 µM | 5.6% |
| FC(F)(F)Oc1cccc(-c2cnc3ccc(-c4ccncc4)nn23)c1 | cell-free assay, competition with immobilised ligand | 5 µM | 32% |
| CN(C)c1nccc(-c2cnc3ncccn23)n1 | binding | 1 µM | 93% |
| COc1cnc(Nc2cccc(S(N)(=O)=O)c2)nc1N1CCN(c2ccccc2)CC1 | binding, competition with immobilised ligand | 1 µM | 95% |
| O=C(NCCCN1CCOCC1)c1ccc(Nc2ncc(Cl)c(-c3ccc(Cl)s3)n2)cc1 | binding, competition with immobilised ligand | 1 µM | 15% |
| CCN1CCN(Cc2ccc(C(=O)Nc3ccc(C)c(Oc4ccc5c(c4)CC(=O)N5)c3)cc2C(F)(F)F)CC1 | binding, competition with immobilised ligand | 1 µM | 100% |
| CNCc1ccccc1-c1csc([C@H](C)Nc2nc(C)nc3cc(OC)c(OC)cc23)c1 | cell-free assay, competition with immobilised ligand | 1 µM | 100% |
| C=CC(=O)N1CCC(C(=O)NCC(=O)N2CCN(c3nc(-c4cnc(N)nc4C(F)F)nc(N4CCOCC4)n3)CC2)CC1 | binding, competition with immobilised ligand | 1 µM | 95% |
| O=C(NCCCN1CCOCC1)c1ccc(Nc2nccc(-c3cc4ccccc4s3)n2)cc1 | binding, competition with immobilised ligand | 1 µM | 1.9% |
| C[C@@H]1CCN(c2nccc(-c3cnn4ncccc34)n2)C1 | binding | 1 µM | 40% |
| c1ccc(N2CCN(Cc3nc4ccccc4[nH]3)CC2)nc1 | binding, competition with immobilised ligand | 1 µM | 86% |
| CN(CCCC(F)(F)F)c1nccc(-c2cnn3ncccc23)n1 | binding | 1 µM | 100% |
| Cc1c(NC(=O)c2cc(C(N)=O)nc3cc(F)ccc23)c(C(F)(F)F)nn1Cc1ccc(C(C)(C)C)cc1 | cell-free assay, competition with immobilised ligand | 1 µM | 76% |
| COc1cnc(Nc2cccc(S(N)(=O)=O)c2)nc1N1CCN(c2ccccc2)C(=O)C1 | binding, competition with immobilised ligand | 1 µM | 0.95% |
| Cc1cc(-n2nc(Cc3cc(F)cc(C(F)(F)F)c3)nc2C)ccc1C(N)=O | cell-free assay, competition with immobilised ligand | 1 µM | 100% |
| N[C@@H]1CCN(c2nccc(-c3cnn4ncccc34)n2)C1 | binding | 1 µM | 64% |
| CCS(=O)(=O)c1cc2cc(C[C@](O)(CC(C)(C)c3ccc(F)cc3C(N)=O)C(F)(F)F)[nH]c2cn1 | cell-free assay, competition with immobilised ligand | 1 µM | 100% |
| CN(C)c1nccc(-c2cnn3ncccc23)n1 | binding | 1 µM | 100% |
| CC(=O)N1CCC(c2ccc(C(=O)NC3=NCCN3)cc2C(F)(F)F)CC1 | cell-free assay, competition with immobilised ligand | 1 µM | 94% |
| Cc1cnn2ncc(-c3ccnc(N(C)C)n3)c2c1 | binding | 1 µM | 80% |
